Screens from PubChem.
Most compounds without a hit are left out; they make up all but 3.1% or so of the library.
PHOSPHO1 block – PubChem AID 1565; Phosphoethanolamine/phosphocholine phosphatase (Homo sapiens), Q8TCT1; recombinant PHOSPHO1, absorbance phosphatase assay; inhibition, % at 13.3 µM; 290,000 compounds, 1.1% hits; in the data active means inhibition above about 60%
Target sequence (Q8TCT1 whole entry, looked up): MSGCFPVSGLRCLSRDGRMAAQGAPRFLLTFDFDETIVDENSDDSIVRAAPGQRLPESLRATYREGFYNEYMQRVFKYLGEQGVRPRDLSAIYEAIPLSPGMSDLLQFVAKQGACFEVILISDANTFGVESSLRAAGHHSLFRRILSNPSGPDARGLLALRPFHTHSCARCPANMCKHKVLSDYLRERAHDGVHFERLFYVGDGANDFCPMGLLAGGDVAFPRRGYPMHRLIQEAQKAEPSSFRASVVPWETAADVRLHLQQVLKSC
core dimer inh – inhibitors of HCV core protein dimerization, primary screen, biochemical, TR-FRET, high-throughput; TR-FRET GST/Flag-core106 dimerization, 1536-well; inhibition, % at 5 µM; 300,000 compounds, 0.33% hits;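 active means inhibition above the mean of all tested compounds plus 3 SD, set per screening campaign, cut at about 45% in these data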
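System: GST/Flag-tagged HCV core106 proteins. Incubation: compound-protein-antibody incubation 4 h at 22.5 °C. Technique: HTRF with 340 nm excitation, 617/671 nm emission. Medium: KF-containing HEPES buffer, pH 7.45, DTT, CHAPS, BSA. Read-out: inhibition (%) from 671 over 617 nm ratio. Also added: Eu(K)-anti-GST 90 ng/mL plus XL665-anti-Flag 1 µg/mL.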
SUMO HTRF inh – inhibitors of in vitro SUMOylation cascade, primary screen, biochemical, HTRF, uHTS | SUMO-conjugating enzyme UBC9 (Homo sapiens), P63279 | HTRF SUMOylation assay, SAE1/SAE2 + UBC9 | inhibition, % at 35 µM | 290,000 compounds, 0.36% hits | AID 2006, 2009; in the data active means inhibition above about 50%, passing the limit was not always enough
Target sequence (P63279 whole entry, looked up): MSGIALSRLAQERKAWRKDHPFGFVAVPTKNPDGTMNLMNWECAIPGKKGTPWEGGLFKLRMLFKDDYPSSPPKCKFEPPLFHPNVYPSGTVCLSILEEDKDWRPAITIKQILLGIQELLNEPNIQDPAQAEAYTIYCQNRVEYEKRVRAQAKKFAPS
HCV NS3 hel inh – inhibitors of HCV NS3 helicase, primary screen, biochemical, Cy5 molecular beacon fluorescence; Hepatitis C virus NS3 helicase; 290,000 compounds, 0.56% hits; NS3 helicase DNA unwinding; inhibition, % at 10.9 µM; AID 1800, 2009;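 active means inhibition above the mean of all tested compounds plus 3 SD, set per campaign, cut at about 35% in these data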;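 further: 0% = DMSO wells and 100% = thioflavine S control wells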
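assay system = NS3 helicase fragment of HCV | buffer or medium = MOPS pH 6.5, MgCl2, DTT, Tween20, BSA | timing = 60 min unwinding reaction at 25 °C after ATP addition | signal = Cy5 beacon fluorescence read at start and 1 h | read-out basis = % inhibition of unwinding | control set = low DMSO, high thioflavine S at 110 µM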
IMP-1 inh – IMP-1 metallo-beta-lactamase inhibitors, primary screen, biochemical, epi-absorbance readout, Pseudomonas aeruginosa enzyme; purified IMP-1, nitrocefin hydrolysis, epi-absorbance fluorescence; 290,000 compounds, 0.45% hits; inhibition, % at 5.6 µM; AID 1556, 2009;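 active means inhibition above the mean plus 3 SD of all compounds in the same screening run, cut at about 4.5% in these data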;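 further: 0% = IMP-1 with DMSO and 100% = DMSO wells lacking enzyme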
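System: purified IMP-1; amount: IMP-1 0.2 nM before substrate addition; compound: single dose, 5.6 µM; times: 25 °C, 15 min preincubation, 25 min reaction; signal: Epi-absorbance via hydrolysed-nitrocefin quenching of white-plate fluorescence, 480/530 nm, EDTA stop; benchmarks: DMSO with and without IMP-1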
VIM-2 inh – VIM-2 metallo-beta-lactamase inhibitors, primary screen, biochemical, epi-absorbance readout, Pseudomonas aeruginosa enzyme; purified VIM-2, nitrocefin hydrolysis, epi-absorbance fluorescence; inhibition, % at 5.6 µM; 290,000 compounds, 0.89% hits; AID 1527, 2009;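 active means inhibition above the mean of all tested compounds plus 3 SD, cutoff set per screening run, cut at about 7.5% in these data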;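 further: red hydrolysis product quenches plate fluorescence so inhibitors raise well fluorescence; 0% = enzyme with DMSO and 100% = DMSO without enzyme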
* hit, by the source's call; . = not tested or not shown.

SMILES	PHOSPHO1 block	core dimer inh	SUMO HTRF inh	HCV NS3 hel inh	IMP-1 inh	VIM-2 inh
N#Cc1c(-c2ccncc2)c2c([nH]c1=S)CCCC2	76.8*	0.4	7.8	5.4	-5.0	-2.2
O=C(Nc1ccccc1C(=O)O)c1ccc(Br)c(S(=O)(=O)NCc2ccccc2)c1	-14.7	4.5	23.1	28.1	-2.2	3.4
C=CCOCCN(CC)CC	40.9	.	18.3	3.4	-2.6	-1.4
O=c1[nH]c(CN2CCN(c3ccccc3)CC2)nc2ccccc12	1.0	1.1	2.0	-0.1	-2.2	-1.4
COc1ccc(N(CC(=O)N/N=C(\C)c2ccc(OC)c(OC)c2)S(=O)(=O)c2ccccc2)cc1	22.7	2.2	-12.5	-4.2	-2.2	-3.4
S=c1[nH]nc(-c2ccco2)n1-c1ccccc1Cl	-75.4	-3.8	15.2	3.6	-2.5	16.0*
CC(=O)Nc1ccccc1C(=O)C(=O)Nc1ccc(F)c(Cl)c1	39.0	0.4	13.9	0.8	-2.4	-1.2
OC1=C(O)c2nc3cc(F)ccc3nc21	-1.4	-30.8	24.7	-6.2	-2.5	8.2*
CC(C)(C)C1CCc2c(sc(NC(=O)c3cc(C4CC4)on3)c2C#N)C1 (stereo unspecified)	4.3	20.9	6.9	0.2	4.9*	-5.3
CCn1cc(CNC(=O)c2cccc([N+](=O)[O-])c2)c(C)n1	-14.7	-7.0	3.8	11.4	-1.3	0.4
CC(=O)N1CN(Cc2ccccn2)Cc2c1sc1c2CCCC1	6.4	1.0	11.1	-7.3	0.0	-0.8
Cc1ccc(NCc2nnc(SCC(=O)O)n2-c2ccc(C)cc2)cc1	67.0*	2.3	-1.4	7.1	-4.7	1.7
CCn1nnnc1SCC(=O)Nc1nc2ccccc2s1	28.8	-4.9	12.6	-9.3	-3.0	-6.7
Cc1cccc(C2NC(=O)c3c(sc(C)c3C)N2)c1O (stereo unspecified)	40.8	-3.7	15.4	4.5	-0.9	1.2
O=C1CN(C(=O)CSc2nnc(-c3ccccc3)n2Cc2ccc3c(c2)OCO3)c2ccccc2N1	69.3*	1.3	3.7	-7.9	-3.4	-2.9
COC(=O)c1ccc(NC(=O)C2CCCN2C(=O)OCc2ccccc2)cc1 (stereo unspecified)	34.1	4.8	12.5	1.7	-1.2	-2.9
COc1cccc(-n2c(COc3ccc(C)cc3)nnc2SCC(=O)O)c1	73.6*	-3.2	-2.2	8.8	0.9	-1.4
CN(C)c1ccc(N2C(=O)CSC2=S)cc1	-9.0	-4.5	72.6*	29.6	0.2	-0.7
CCn1nc(C)c(CNC(=O)c2ccc(OC3CCN(Cc4ccccn4)CC3)cc2)c1C	12.3	.	12.0	5.5	-0.6	-2.1
COc1cccc(NC(=O)[C@H](C)NC(=O)C2CCN(S(=O)(=O)c3ccc(C)cc3)CC2)c1	32.2	1.4	-4.0	-10.3	-3.5	-3.3
COc1cc(/C=C2\N=C3CCCCCN3C2=O)ccc1O	67.2*	-13.8	-13.8	14.0	-0.5	-3.2
COCCCNC(=S)NC1CC2CCCC(C1)N2Cc1cccs1 (stereo unspecified)	68.7*	-10.8	25.3	0.6	-2.7	-2.2
Cc1ccc(N(C(=O)C(F)(F)F)C(C(=O)NC2CCCCC2)c2cccs2)cc1C (stereo unspecified)	60.5*	4.7	10.5	-12.6	-2.4	-3.2
Cc1ccc(NC(=O)C2=C(C(=O)O)CCCC2)cc1F	-1.3	-0.8	4.7	4.8	7.9*	0.8
CCc1c(C)sc2nc3c(C(=O)N4CCOCC4)cc(C(=O)c4cc(F)ccc4O)cn3c(=O)c12	12.2	3.7	10.5	-19.7	0.1	1.1
COc1cccc(CN2CC(C(=O)NCCc3ccc(C)o3)CCC2=O)c1 (stereo unspecified)	26.5	.	-1.3	-1.4	-3.6	-4.8
